The text below walks through data of ChEMBL document CHEMBL1145160, “Neoclerodane diterpenes as a novel scaffold for mu opioid receptor ligands” (J Med Chem, 2005).

Assay [1] deals with Mus musculus. The experiment in a line: In vivo opioid receptor activity in mouse hot plate assay. In general terms: Thermal pain tests record how soon the animal reacts.
Assay [2] addresses Opioid receptors; delta & kappa (Homo sapiens) (UniProt P41145+P41143). The experiment in a line: Relative affinity for human opioid receptor delta1 and kappa1. It is filed as protein assay.
Assay [3] has as its target T1, Delta-type opioid receptor (Homo sapiens, UniProt P41143). Nature of the assay: Inhibition of [125I]- IOXY binding to human Opioid receptor delta1.
The target in assay [4] is Opioid receptors; mu & kappa (Homo sapiens) (UniProt P41145+P35372). The experiment in a line: Relative affinity for human opioid receptor mu1 and kappa1. The assay is classed as protein assay.
The target in assay [5] is T2, Mu-type opioid receptor (Homo sapiens, UniProt P35372). The experiment in a line: Inhibition of [125I]- IOXY binding to human Opioid receptor mu1.
The target of assay [6] is T3, Kappa-type opioid receptor (Homo sapiens, UniProt P41145). Nature of the assay: Inhibition of [125I]- IOXY binding to human Opioid receptor kappa1.
The target of assay [7] is T3, Kappa-type opioid receptor. Nature of the assay: Stimulatory effect on [35S]GTP gammaS binding to Opioid receptor kappa1 expressed in CHO cells compared to 500 nM U50,488. The assay is classed as functional, cell-based. An outline of the steps:
(§1)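 Membranes from CHO cells stably transfected with DNA for the human μ, δ or κ opioid receptor; agonist-stimulated [35S]GTPγS binding measured; potency given as EC50 ± SD, efficacy as Emax.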
Background: GTPγS resists hydrolysis and so accumulates on activated G proteins.

Assay [8] deals with T3, Kappa-type opioid receptor. The experiment in a line: Stimulation of [35S]GTP-gamma-S, binding to Opioid receptor kappa1 expressed in CHO cells. It is filed as functional, cell-based. An outline of the steps: as §1
For assay [9], the target named is T2, Mu-type opioid receptor. Nature of the assay: Stimulatory effect on [35S]-GTP gammaS binding to Opioid receptor mu1 expressed in CHO cells compared to 10 uM DAMGO. The assay is classed as cell-based. An outline of the steps:
as §1

Assay [10] has as its target T2, Mu-type opioid receptor. Nature of the assay: Stimulation of [35S]GTP-gamma-S, binding to Opioid receptor mu1 expressed in CHO cells. It is filed as functional, cell-based. An outline of the steps: as §1
Assay [11] has as its system Mus musculus. Nature of the assay: In vivo opioid receptor activity in mouse tail flick assay. The assay is classed as functional.
For assay [12], the system named is Mus musculus. Nature of the assay: In vivo opioid receptor activity in mouse p-phenylquinone writhing assay. It is filed as functional. A general note: An intraperitoneal irritant provokes the stretching counted in writhing tests.
The subject of assay [13] is Mus musculus. Nature of the assay: In vivo antinociceptive activity against opioid receptor in mouse hot plate […] assay; No inhibition (inactive at 30 uM). It is filed as functional, organism-based.
Assay [14] has as its system Mus musculus. The experiment in a line: In vivo antinociceptive activity against opioid receptor in mouse p-phenylquinone writhing test; No inhibition (inactive at 1 uM). It is filed as functional, organism-based.
Assay [15] has as its target T1, Delta-type opioid receptor. The experiment in a line: Stimulation of [35S]-GTP gammaS binding to Opioid receptor delta 1 expressed in CHO cells; ND = Not determined. The assay is classed as functional, cell-based. Put shortly:
as §1

Assay [16] deals with T2, Mu-type opioid receptor. The experiment in a line: Stimulation of [35S]GTP-gamma-S, binding to Opioid receptor mu1 expressed in CHO cells; ND = Not determined. It is filed as functional, cell-based. Put shortly: as §1
Assay [17] addresses T2, Mu-type opioid receptor. The experiment in a line: Stimulatory effect on [35S]-GTP gammaS binding to Opioid receptor mu1 expressed in CHO cells compared to 10 uM DAMGO; ND = Not determined. The assay is classed as cell-based. Put shortly:
as §1

Molecules are shown by their SMILES. Calls of active or inactive are those of the source. No cut-off for these calls is given here.

Chain of Opioid receptors; delta & kappa (Homo sapiens) (P41143 whole entry, looked up): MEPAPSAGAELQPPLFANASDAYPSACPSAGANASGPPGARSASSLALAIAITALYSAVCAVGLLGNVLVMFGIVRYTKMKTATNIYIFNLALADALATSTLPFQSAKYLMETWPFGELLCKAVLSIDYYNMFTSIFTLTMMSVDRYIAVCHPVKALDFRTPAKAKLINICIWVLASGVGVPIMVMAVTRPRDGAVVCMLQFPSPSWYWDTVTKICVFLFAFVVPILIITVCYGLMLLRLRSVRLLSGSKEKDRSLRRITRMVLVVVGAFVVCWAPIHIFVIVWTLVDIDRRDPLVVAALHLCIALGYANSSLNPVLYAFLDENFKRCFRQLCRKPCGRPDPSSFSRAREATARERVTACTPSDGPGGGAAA
Chain of Opioid receptors; delta & kappa (Homo sapiens) (P41145 whole entry, looked up): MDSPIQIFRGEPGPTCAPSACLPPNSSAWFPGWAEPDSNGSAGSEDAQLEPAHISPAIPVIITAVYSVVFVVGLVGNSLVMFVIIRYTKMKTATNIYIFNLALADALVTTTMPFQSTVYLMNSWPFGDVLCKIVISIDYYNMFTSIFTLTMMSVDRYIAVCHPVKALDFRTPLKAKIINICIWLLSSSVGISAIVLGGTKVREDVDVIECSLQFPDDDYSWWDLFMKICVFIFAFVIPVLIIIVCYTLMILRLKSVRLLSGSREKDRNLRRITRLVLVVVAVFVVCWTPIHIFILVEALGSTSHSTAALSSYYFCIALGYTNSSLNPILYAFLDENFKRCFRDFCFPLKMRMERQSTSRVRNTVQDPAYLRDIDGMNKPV
T1 sequence (P41143 whole entry): as the sequence (P41143 whole entry, looked up) above
Chain of Opioid receptors; mu & kappa (Homo sapiens) (P35372 whole entry, looked up): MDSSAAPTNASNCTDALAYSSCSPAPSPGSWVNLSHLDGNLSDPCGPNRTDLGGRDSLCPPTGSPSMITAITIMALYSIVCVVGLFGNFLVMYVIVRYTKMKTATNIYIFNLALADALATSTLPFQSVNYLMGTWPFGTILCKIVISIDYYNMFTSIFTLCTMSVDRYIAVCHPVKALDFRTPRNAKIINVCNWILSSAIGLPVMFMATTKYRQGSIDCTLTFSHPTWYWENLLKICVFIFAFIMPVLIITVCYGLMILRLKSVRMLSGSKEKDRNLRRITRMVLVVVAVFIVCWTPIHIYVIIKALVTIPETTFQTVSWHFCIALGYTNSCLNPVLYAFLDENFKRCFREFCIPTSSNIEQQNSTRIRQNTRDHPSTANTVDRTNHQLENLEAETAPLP
Chain of Opioid receptors; mu & kappa (Homo sapiens) (P41145 whole entry, looked up): as the sequence (P41145 whole entry, looked up) above
T2 sequence (P35372 whole entry): as the sequence (P35372 whole entry, looked up) above
T3 sequence (P41145 whole entry): as the sequence (P41145 whole entry, looked up) above

The ED50 is the dose at which the effect has come halfway, by size or by number of responders. Lower therefore signals an effect at a small dose. In turn, `CN1CC[C@]23c4c5ccc(O)c4O[C@H]2[C@@H](O)C=C[C@H]3[C@H]1C5` [MORPHINE] gave an ED50 with Mus musculus [1] of 0.8 mg/kg.

The term Ki denotes the dissociation constant of the complex between target and ligand, obtained from inhibition or displacement. A high value points to a looser hold on the target. Turning to `COC(=O)[C@@H]1C[C@H](O[Si](C)(C)C)C(=O)[C@H]2[C@@]1(C)CC[C@H]1C(=O)O[C@H](c3ccoc3)C[C@]21C`, the Selectivity in [2] and in [4] was over 7 each time. Further, the Ki (in assay [3]; at Mu-type opioid receptor [5]) was over 10 µM throughout.

With `COC(=O)[C@@H]1C[C@H](O)[C@H](O)[C@@H]2[C@@]3(C)C[C@@H](c4ccoc4)OC(=O)[C@H]3CC[C@]21C`, the Ki (in [6]; in assay [3]; on Mu-type opioid receptor [5]) was over 10 µM throughout.

Broadly, the Emax is the maximal effect, on the per cent scale that the assay sets. Broadly, the EC50 is the midpoint of the concentration-response curve. Low values mean a more potent agent, high ones a less potent agent. With `CCC(=O)O[C@H]1C[C@@H](C(=O)OC)[C@]2(C)CC[C@H]3C(=O)O[C@H](c4ccoc4)C[C@]3(C)[C@H]2C1=O`, in [7], the Emax amounted to 110%. The Selectivity in assay [2] came to 2730. Besides, the Ki in assay [3] was 6.69 µM; at Mu-type opioid receptor [5], over 1 µM. This compound gave an EC50 in assay [8] of 0.14 µM.

`COC(=O)[C@@H]1C[C@H](OC(C)=O)[C@H](OC(C)=O)[C@H]2[C@@]1(C)CC[C@H]1C(=O)O[C@H](c3ccoc3)C[C@]21C`: the Selectivity in [2] and in [4] was over 15 in each case. In addition, the Ki (in assay [3]; on Mu-type opioid receptor [5]) was over 10 µM each time.

As for `COC(=O)[C@@H]1C[C@H](OC(=O)C(C)C)C(=O)[C@H]2[C@@]1(C)CC[C@H]1C(=O)O[C@H](c3ccoc3)C[C@]21C`, in assay [7], the Emax stood at 105%. In addition, the Ki was over 10 µM in assay [3] and 2.98 µM at Mu-type opioid receptor [5]. This compound registered a Selectivity in [4] of 196. Moreover, it took 0.36 µM to reach a half-maximal effect in assay [8] (EC50).

Turning to `COC(=O)[C@@H]1C[C@H](OC(=O)c2ccccc2)C(=O)[C@H]2[C@@]1(C)CC[C@H]1C(=O)O[C@H](c3ccoc3)C[C@]21C` [HERKINORIN], the Emax in assay [7] turned out to be 140%; at Mu-type opioid receptor [9] it was 130%. The results for the Selectivity in [2] and in assay [4] were 12 and 0.13, respectively. In assay [3], this compound yielded a Ki of 1.17 µM. In addition, the EC50 in assay [8] came out at 1.32 µM; at Mu-type opioid receptor [10] it was 0.5 µM.

With `COC(=O)[C@@H]1C[C@H](OC(C)=O)C(=O)[C@H]2[C@@]1(C)CC[C@H]1C(=O)O[C@H](c3ccoc3)C[C@]21C` [SALVINORIN A], the ED50 with Mus musculus [11] worked out at 1.98 mg/kg; in the assay on Mus musculus [12], 0.59 mg/kg. For the same compound, the inhibition entry in the assay with Mus musculus [13] and with Mus musculus [14] was “inactive” in each case.

`COC(=O)[C@@H]1C[C@H](O)[C@H](O)[C@H]2[C@@]1(C)CC[C@H]1C(=O)O[C@H](c3ccoc3)C[C@]21C`: the Selectivity is over 3 in [2] and 2 in assay [4]. Moreover, the Ki in assay [6] is 3.19 µM; in assay [3] it was over 10 µM; at Mu-type opioid receptor [5], 5.74 µM.

As to `C=C(C)C(=O)O[C@H]1C[C@@H](C(=O)OC)[C@]2(C)CC[C@H]3C(=O)O[C@H](c4ccoc4)C[C@]3(C)[C@H]2C1=O`, the Selectivity in assay [2] is 210; in [4], 7. Moreover, the Ki in [3] amounted to 8.88 µM; at Mu-type opioid receptor [5] it was 0.26 µM.

For `C=CCNC(=O)O[C@H]1C[C@@H](C(=O)OC)[C@]2(C)CC[C@H]3C(=O)O[C@H](c4ccoc4)C[C@]3(C)[C@H]2C1=O`, the Selectivity in [2] was determined as 55; in assay [4] it was 5. For the same compound, the values for the Ki (in assay [3]; at Mu-type opioid receptor [5]) were 6.46 µM and 0.64 µM, respectively.

Take `COC(=O)[C@@H]1C[C@H](OC(=O)Nc2ccccc2)C(=O)[C@H]2[C@@]1(C)CC[C@H]1C(=O)O[C@H](c3ccoc3)C[C@]21C`: the figures for the Emax (in [7]; at Mu-type opioid receptor [9]) were 100% and 92%, respectively. Besides, the Selectivity amounted to 2 in assay [2] and 0.2 in assay [4]. Moreover, the EC50 was 2.53 µM in [15], 0.59 µM at Mu-type opioid receptor [16] and 0.48 µM in assay [8].

Consider `COC(=O)[C@@H]1C[C@H](OC(=N)C(Cl)(Cl)Cl)C(=O)[C@H]2[C@@]1(C)CC[C@H]1C(=O)O[C@H](c3ccoc3)C[C@]21C`, for which the Selectivity in [2] was 95; in assay [4], over 150. The Ki on Mu-type opioid receptor [5] was over 10 µM.

`COC(=O)C(=O)O[C@H]1C[C@@H](C(=O)OC)[C@]2(C)CC[C@H]3C(=O)O[C@H](c4ccoc4)C[C@]3(C)[C@H]2C1=O`: the Selectivity in [2] and in assay [4] was over 30 throughout. Also, the Ki (in assay [3]; at Mu-type opioid receptor [5]) was over 10 µM each time.

With `COC(=O)[C@@H]1C[C@H](OC(=O)c2cccnc2)C(=O)[C@H]2[C@@]1(C)CC[C@H]1C(=O)O[C@H](c3ccoc3)C[C@]21C`, the Emax is 110% at Mu-type opioid receptor [17] and 76% in [7]. Besides, the results for the Selectivity in [2] and in assay [4] were 3 and 0.04, respectively. The same compound gave a Ki in [3] of 4.82 µM. For the same compound, the EC50 on Mu-type opioid receptor [16] amounted to 2.1 µM; in assay [8], 5.74 µM.

`COC(=O)[C@@H]1C[C@H](OS(C)(=O)=O)C(=O)[C@H]2[C@@]1(C)CC[C@H]1C(=O)O[C@H](c3ccoc3)C[C@]21C` gave an Emax in assay [7] of 112%. This compound also displayed a Ki in assay [3] of over 10 µM. Also, the EC50 in assay [8] is 0.03 µM.
